Published values of several laboratories.
Compare with care: the assays were run in different laboratories.

SMILES | host | matrix | route | dose | setting | endpoint | value
CCOCC(=O)N1CCC[C@H](C(=O)NCc2nc(-c3ccc(C)nc3)cs2)C1 |  | Caco-2 |  |  |  | efflux ratio | 3.8
CN(C)C(=O)c1cc2cnc(Nc3ccc(-c4ccc5c(=O)cc(N6CCOCC6)oc5c4)cc3)nc2n1C1CCCC1.Cl | BALB/c mouse | plasma | oral | 20 mg/kg |  | Tmax | 54 min
COc1ccc2c(c1)CN(C(=O)CCN1CCC(Cc3ccccc3)CC1)CC[S@@+]2[O-] | male human | plasma | intravenous | 0.15 mg/kg | healthy volunteers | Cmax | 349 ng/mL
Cc1cc(-c2nccc3c2ccn3CC(=O)Nc2ccc(-c3cnccn3)cn2)ccn1 | human | plasma | oral | 40 mg | single dose | Cmax | 0.345 µM
COc1ccc(-c2c(Nc3ccccn3)[nH]c3c(C4=CCCCC4)c(-c4ccccc4)nn3c2=O)cc1 | human | plasma | oral | 400 mg once daily | multiple doses, patients | Cmax | 3200 ng/mL
O=C(COc1ccc(Cl)cc1)NC12CC(c3nnc([C@H]4C[C@@H](OC(F)(F)F)C4)o3)(C1)C2 | human | plasma | oral | 200 mg | multiple doses, once daily, steady state, healthy volunteers | Cmax | 16.2 µM
COCC(=O)N1CCC[C@H](C(=O)NCc2nc(-c3ccc(C#N)cc3)cs2)C1 |  | Caco-2 |  |  |  | efflux ratio | 2.2
CC(C)n1c(C2CCNCC2)nc2c([N+](=O)[O-])c(Br)c(Br)cc21 | human | plasma | oral | 75 mg | patients | Cmax | 60.5 ng/mL
